# Bioassay records as filed in PubChem BioAssay.
# MITF act – MITF TRPM1 promoter activation in melanoma cells | SK-MEL-5 TRPM1-promoter luciferase, 24 h; % of positive control, neutral wells = 0 | activation, % at 12.5 µM | hit rate 0.75% among 300,000 | AID 588334;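 active means mean activation of at least 80% with every replicate also reaching 80%; inconclusive means mean reaches 80% but some replicate falls short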;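 further: 0% = neutral control wells and 100% = parthenolide positive control wells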
# NSD2 HMT inh – inhibitors of human histone methyltransferase NSD2. NSD2 peptide methylation, AlphaScreen, 120 min. AID 743445. inhibition, % at 12.5 µM. hit rate 0.54% among 310,000. O96028; in the data active means inhibition above about 50%
# Target sequence (O96028 whole entry, looked up): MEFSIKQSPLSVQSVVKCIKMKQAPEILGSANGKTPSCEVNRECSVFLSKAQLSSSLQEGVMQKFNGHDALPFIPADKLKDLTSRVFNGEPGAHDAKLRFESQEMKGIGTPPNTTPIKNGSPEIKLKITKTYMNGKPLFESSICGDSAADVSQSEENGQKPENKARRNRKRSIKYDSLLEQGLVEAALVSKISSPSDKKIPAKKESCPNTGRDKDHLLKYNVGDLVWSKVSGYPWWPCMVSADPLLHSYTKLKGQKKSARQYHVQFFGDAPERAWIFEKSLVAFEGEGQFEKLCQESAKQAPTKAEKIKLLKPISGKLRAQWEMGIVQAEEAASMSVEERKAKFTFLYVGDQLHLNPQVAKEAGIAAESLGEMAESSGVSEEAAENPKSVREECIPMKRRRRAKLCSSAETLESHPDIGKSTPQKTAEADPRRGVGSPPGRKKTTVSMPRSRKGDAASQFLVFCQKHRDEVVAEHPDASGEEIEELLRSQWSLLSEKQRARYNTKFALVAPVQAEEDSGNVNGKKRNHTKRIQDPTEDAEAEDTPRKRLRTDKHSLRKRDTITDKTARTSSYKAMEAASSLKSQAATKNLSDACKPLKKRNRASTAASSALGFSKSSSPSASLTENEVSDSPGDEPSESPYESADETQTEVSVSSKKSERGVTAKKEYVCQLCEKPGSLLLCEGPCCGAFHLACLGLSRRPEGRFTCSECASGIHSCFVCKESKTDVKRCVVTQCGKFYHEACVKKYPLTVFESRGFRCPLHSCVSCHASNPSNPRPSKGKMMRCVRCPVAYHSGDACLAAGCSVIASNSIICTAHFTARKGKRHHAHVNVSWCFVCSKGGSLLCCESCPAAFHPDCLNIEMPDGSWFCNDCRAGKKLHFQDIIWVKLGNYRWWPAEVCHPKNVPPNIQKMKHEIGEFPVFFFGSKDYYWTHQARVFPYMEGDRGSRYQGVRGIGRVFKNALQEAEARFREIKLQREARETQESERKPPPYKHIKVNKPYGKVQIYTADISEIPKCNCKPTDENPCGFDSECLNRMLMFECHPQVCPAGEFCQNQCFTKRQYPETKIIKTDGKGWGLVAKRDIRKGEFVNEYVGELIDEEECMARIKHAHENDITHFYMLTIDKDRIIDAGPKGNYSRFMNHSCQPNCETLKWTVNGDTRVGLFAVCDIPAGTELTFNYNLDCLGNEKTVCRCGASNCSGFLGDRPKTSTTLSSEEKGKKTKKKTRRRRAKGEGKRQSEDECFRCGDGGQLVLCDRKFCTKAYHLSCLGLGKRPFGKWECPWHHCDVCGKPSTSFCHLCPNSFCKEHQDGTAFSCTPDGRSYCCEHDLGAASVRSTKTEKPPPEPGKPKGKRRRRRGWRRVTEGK
# CASP6 VEID inh – blocks human caspase-6 cleavage activity. purified caspase-6, Z-VEID-R110 cleavage fluorescence. inhibition, % at 12.5 µM. hit rate 0.53% among 350,000;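 active means mean inhibition across replicates at least about 35%, with every replicate also reaching that limit, limit read from the data; inconclusive means only one of the two criteria met; inactive means neither criterion met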;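 further: 0% = median of neutral control wells and 100% = no fluorescence left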
# esBAF inh – SWI/SNF esBAF complex inhibition | mouse ES cells, Bmi1-luciferase knock-in reporter, 24 h; 100% = twice the neutral-well signal | reporter increase, % at 12.5 µM | hit rate 2% among 350,000 | AID 602393; in the data active means activation above about 40%; inconclusive means no clear call, values can overlap the other calls;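 further: 0% = median of the plate's neutral control wells and 100% = double that signal; a rise in the Bmi1 reporter signal indicates esBAF inhibition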
# Wnt bcat act – Wnt/beta-catenin pathway activation; activation, % at 9.35 µM; hit rate 1.2% among 300,000; Wnt/beta-catenin reporter cell assay, activator, plate reader; AID 743398; in the data active means activation above about 30%, passing the limit was not always enough; inconclusive means no clear call, values can overlap the other calls;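 further: 0% = neutral control wells and 100% = positive control wells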
# Xi reactivation – activators of X-chromosome reactivation in mouse fibroblasts; activation, % at 7.58 µM; hit rate 0.055% among 360,000; AID 743238; XiGFP mouse fibroblasts, % GFP-positive cells imaging, 3 d; cells co-treated with 5-aza-dC sensitizer; scaled so ellipticine positive control = 100%;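 active means mean normalized replicate activation at least 10% and every replicate at or above 10%; inconclusive means only one of the two criteria met; inactive means mean below 10% and not all replicates reach 10%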;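 further: 0% = median of on-plate neutral control wells and 100% = ellipticine 6 µM median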
#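 System: 68-5-11 XiGFP fibroblast line | Buffer or medium: DMEM containing 5-aza-dC | Compound: Single point | Times: Compounds 3 days, fix/stain 15 min at room temperature | Benchmarks: Positive control ellipticine, 6 µM final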
# Starred values were filed as active, the others as inactive; ? = inconclusive; nt = no result given. Most compounds without a hit are left out; they make up all but 3% or so of the library.
SMILES,MITF act,NSD2 HMT inh,CASP6 VEID inh,esBAF inh,Wnt bcat act,Xi reactivation
CCCC(=O)NC1=C(Cl)C(=O)c2ccccc2C1=O,-101,-1,27,nt,4,4
CSc1nsc(SCC(=O)Nc2ccc(C(C)=O)cc2)n1,37,nt,nt,48*,nt,nt
O=C(CN(C(=O)c1csnn1)c1ccc(F)cc1)NCc1ccc2c(c1)OCO2,nt,-5,2,50*,2,0
CCOc1ccc(NC(=O)c2ccc3c(c2)N(C)CCS3)cc1,nt,-2,3,72*,37*,0
COC(=O)C1C(=O)c2c([nH]c(C(=O)OC3CCCCCC3)c2C)CC1C (centres undefined),87*,nt,-1,11,16,0
COc1ccccc1Oc1ccc(N/C=C/C(=O)c2ccco2)cc1,59,-2,-1,87*,16,0
COc1ccc(C(=O)N2C[C@H]3[C@@H](c4ccccc42)[C@H](CO)N3C(=O)c2ccc(F)cc2)cc1,nt,nt,-5,4,nt,0
COc1ccccc1NC(=O)Nc1ccc2c(c1)C(=O)N(C)C[C@H](OC)[C@H](C)CN[C@H](C)CO2,nt,nt,2,3,nt,0
Cc1c(Cl)cccc1NC(=O)CSc1sc2c(O)cc(=O)[nH]c2c1C#N,-12,-2,33,3,-1,0
COc1cccc2sc(N(C)c3ccccc3)nc12,57,-1,nt,14,65*,nt
COc1cccc2cc(C(=O)NCc3ccccc3Cl)c(=O)oc12,?,-2,-1,?,16,0
COc1ccc(C(=O)Nc2ccc3c(c2)C(=O)N(C)C[C@@H](OC)[C@@H](C)CN(C(C)=O)[C@@H](C)CO3)cc1,nt,nt,nt,-1,nt,0
O=C(Nc1nc2ccccc2s1)c1ccccc1[N+](=O)[O-],nt,3,2,50*,9,0
Cc1cccc(NC(=O)/C=C/c2ccc([N+](=O)[O-])s2)c1,-95,15,-5,nt,nt,81*
COc1ccc2c3c([nH]c2c1)[C@H](CO)N(Cc1ccncc1)CC31CN(C(=O)c2cccnc2)C1,nt,nt,nt,nt,nt,0
CC1CCN(C(=O)c2cc(-c3ccc4c(c3)OCO4)on2)CC1,?,-3,3,-8,24,0
COC(=O)CSc1nc2ccc(C)cc2[nH]1,-5,-1,nt,-5,nt,nt
COc1ccc(CN2C[C@@H](C)[C@H](OC)CN(C)C(=O)c3ccc(NC(=O)c4nc5ccccc5s4)cc3OC[C@H]2C)cc1,nt,nt,1,64*,nt,4
CN=c1nc(-c2ccccc2)n(-c2ccccc2)s1,-7,nt,nt,55*,1,0
CCOC(=O)c1cc(-c2ccc3c(c2)OCCO3)n[nH]1,69,-2,-2,nt,14,0
COCCNC(=O)c1cc2c(s1)-c1ccc(Cl)cc1SC2,42,0,1,32,43*,0
c1ccc(-c2ccc(OCCOCCn3cncn3)cc2)cc1,68,2,nt,62*,nt,nt
COc1cc(C2C3=C(CC(C)(C)CC3=O)OC3=C2C(=O)CC(C)(C)C3)cc([N+](=O)[O-])c1O,-4,4,1,nt,0,0
COc1ccc(-c2nnc(SCc3ccccc3F)o2)cc1OC,71,-1,nt,66*,nt,nt
CCCCC(=O)Nc1ccc2c(c1)oc1ccccc12,?,0,nt,nt,21,nt
SMILES,MITF act,NSD2 HMT inh,CASP6 VEID inh,esBAF inh,Wnt bcat act,Xi reactivation
O=C(NCc1ccccc1)c1cc(-c2cccc(O)c2)on1,nt,nt,-4,68*,20,0
CCCN(C)C[C@H]1OCCCC[C@@H](C)Oc2ccc(NC(=O)c3ccccc3)cc2C(=O)N([C@@H](C)CO)C[C@H]1C,nt,nt,nt,-2,nt,-1
C[C@@H]1CN([C@@H](C)CO)C(=O)c2cc(NC(=O)Nc3ccc(C(F)(F)F)cc3)ccc2O[C@@H](C)CCCCO[C@H]1CN(C)Cc1ccncc1,nt,nt,0,-8,nt,0
Nc1nc(-c2ccccc2)[nH]c(=O)c1N=O,-8,-6,49*,-5,-3,0
Cc1ccc(C)c(OCC(=O)O/N=C(\N)c2ccccn2)c1,96*,-4,nt,72*,45*,nt
COc1cccc(NC(=O)N2C[C@@H](O)COC[C@H]3O[C@@H](CC(=O)NCc4ccccc4F)CC[C@@H]32)c1,nt,nt,-2,-1,nt,0
Cc1nc2ccc(N=NC3=C(O)CC(C)(C)CC3=O)cc2s1,43,2,nt,49*,18,0
CCCN1C[C@H](C)[C@@H](OC)CN(C)C(=O)c2cc(NC(=O)Nc3cccc(OC)c3)ccc2OC[C@H]1C,nt,nt,nt,-2,nt,0
COC(=O)c1ccc(C(=O)N=c2sccn2C)cc1,83*,1,0,60*,-2,0
Cn1ccs/c1=N\C(=O)Nc1ccccc1,91*,-5,2,56*,27,0
O=C(c1ccccc1)c1cc[n+]([O-])cc1,nt,-3,nt,0,-3,nt
Cc1cc(=O)n2c(nc3ccccc32)[nH]1,8,-1,nt,nt,nt,nt
COc1ccc(C(=O)Nc2ccc(C)cn2)c(OC)c1,-73,1,nt,-78,nt,nt
O=C(CSc1nnc(-c2cccnc2)o1)Nc1cccc(F)c1,72,-3,0,61*,-4,-1
COc1cc2cccc(OC)c(=O)c2c(O)c1OC,18,0,-4,15,12,0
O=c1cc(-c2ccccc2)oc2cc(O)cc(O)c12,100*,nt,-1,7,6,nt
C[C@@H](NC(=O)C[C@@H]1C[C@@H]2c3cc(NC(=O)NC4CCCC4)ccc3O[C@@H]2[C@H](CO)O1)c1ccccc1,nt,nt,nt,nt,nt,0
Cc1ccccc1CN1[C@@H](C)[C@H](c2ccccc2)Oc2cccc(NCC(C)C)c2S1(=O)=O,nt,nt,63*,nt,-7,0
Nc1n[nH]c(-c2ccc(F)cc2)n1,nt,1,nt,0,1,nt
O=C1N(Cc2cccc(Cl)c2)C[C@@H]2C[C@@H](c3ccccn3)N3CCC[C@@]123,-2,-1,9,0,33*,0
CCCCSc1nnc(-c2ccc(NC(C)=O)cc2)n1C,4,-1,nt,nt,nt,0
